Compound activity as filed in PubChem.
PostGolgi yeast: growth inhibition of a yeast mutant, post-Golgi transport screen | inhibition, % at 10 µM | 98,000 tested, 0.9% active | post-Golgi transport phenotypic cell assay;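 note: yeast cells grown in 1536-well plates; yeast grown about 18 h at 30C before absorbance read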
Her2 expr inh: inhibitors of human Her2 kinase expression; 65,000 tested, 0.69% active; SKBR-3 HER2 protein level, AlphaScreen, 18-24 h; active compounds read low; P04626; HER2 level % of control, % at 10 µM;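 active = HER2 level under 5% of the carrier-only control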;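 note: 100% = DMSO carrier and 0% = 500 nM PU-H71 HSP90 inhibitor; lower value means stronger loss of Her2 protein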
Ecoli tolC: growth inhibitors of E. coli BW25113 tolC mutant; OD615; growth inhibition, % at 10 µM (by protocol); 65,000 tested, 2.2% active; AID 573;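 active = growth inhibition at or above a cutoff equal to the mean over every tested compound plus 3 SD, cut at about 60% in these data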;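 note: growth measured after 20 h incubation at 37 °C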
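test system = E. coli BW25113 ΔtolC::kan bacteria | medium = LB with kanamycin 50 µg/mL | signal = OD at 615 nm | schedule = 37 °C, 20 h exposure | evaluation = % inhibition of E. coli growth | compound dosing = one dose of 10 µM final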
E coli WT exp: growth inhibitors of E. coli BW25113 wild type. OD600 absorbance. growth inhibition, % at 100 µM. 98,000 tested, 0.15% active. AID 710;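 active = growth inhibition above about 50% at one test dose, limit read from the data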;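 note: growth measured after 20 h incubation at 37 °C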
PostGolgi ctrl: inhibits growth of the yeast control strain; efflux-deficient yeast background strain, growth absorbance A615, 16 h; 98,000 tested, 5% active; inhibition, % at 10 µM
An asterisk follows results filed as active; / = no result shown. This is a sample that favours compounds with a hit; in the whole collection about 6.6% have one here. Cut-off read from the data, not from the text of the source, unless noted: active = inhibition above about 30%; inactive = the rest.

SMILES | PostGolgi yeast | Her2 expr inh | Ecoli tolC | E coli WT exp | PostGolgi ctrl
CCN1CCN(c2cc3c(cc2F)c(=O)c(C(=O)O)cn3C2CC2)CC1 | / | 127.7 | 4.8 | / | /
Cc1ccc(OCC(=O)N2CCN(C(=O)Cc3ccccc3)CC2)cc1 | 2.7 | 123.3 | -1.9 | 3.0 | 30.9*
O=C(Nc1cccc(Cl)c1)N(CCN1CCOCC1)Cc1cccc(Cl)c1 | 2.7 | 105.5 | 100.0* | 16.0 | 16.0
O=C1C2C3C=CC(C3)C2C(=O)N1/N=C/c1cn(Cc2ccc(F)cc2)c2ccccc12 (configuration not stated) | -11.0 | / | / | -6.0 | 37.3*
Cc1nc(N2CCN(C(=O)c3ccco3)CC2)c2oc3ccccc3c2n1 | / | 76.7 | 8.0 | / | /
CCCNC(=O)N1CCC(C(=O)c2cccc(F)c2)CC1 | 2.7 | / | / | -2.0 | 4.8
O=C(C1CCC1)N1CCc2cc(S(=O)(=O)NCCN3CCN(c4ccccc4F)CC3)ccc21 | -1.0 | 133.3 | 25.6 | -9.0 | 38.1*
CN1CCN(c2nc3ccccc3nc2C(C#N)C(=O)OC2CCCCC2)CC1 (configuration not stated) | 2.0 | 37.2 | 57.6 | 9.0 | 16.9
CCOc1ccccc1NC(=O)N1CCCC1C(=O)Nc1ccc(-n2cnnn2)c(C)c1 (configuration not stated) | -9.2 | / | 10.1 | -6.0 | -7.5
CCCCN=c1sc(C(=O)OC)cc(=O)n1CCCC | 1.1 | 103.5 | 10.1 | -9.0 | 4.7
N#Cc1c(N)nc(SCc2ccncc2)c(C#N)c1-c1cccs1 | -1.9 | 60.0 | -4.7 | -11.0 | 48.6*
COc1cc(OC)cc(-c2cc3nc(C)cc(N4CCN(C(=O)c5ccco5)CC4)n3n2)c1 | -11.2 | / | / | -2.0 | 30.2*
C=CCNC(=O)c1ccc2c(c1)nnn2C | -5.0 | 70.0 | -5.5 | 3.0 | 5.6
CCSc1nc(-c2cccs2)nc2c1c(=O)n(C)c(=O)n2C | / | 94.8 | -7.3 | / | /
CCC(=O)N(Cc1cc2c(C)cc(C)cc2[nH]c1=O)C1CCCCC1 | 9.4 | 82.8 | / | 7.0 | 47.1*
Cc1nn(C)c(C)c1NC(=O)CCSc1nc(-c2ccco2)cc(C(F)(F)F)n1 | -4.4 | 113.3 | 9.8 | 3.0 | 11.4
CCC(Sc1nc(-c2ccccc2)c(C#N)c(=O)[nH]1)C(=O)Nc1nnc(C)s1 (configuration not stated) | 18.7 | / | / | 5.0 | -0.3
CCc1ccccc1NS(=O)(=O)c1ccc(SC)cc1 | 3.6 | 100.7 | 72.5* | 9.0 | 19.0
Cc1nc(Nc2ccc3c(c2)OCO3)c2oc3ccccc3c2n1 | -0.8 | / | / | 6.0 | 8.0
CCc1ccc(NS(=O)(=O)c2ccc3[nH]cc(C(=O)NCC4CCCO4)c(=O)c3c2)cc1 (configuration not stated) | -11.9 | 67.6 | 57.2 | 2.0 | 12.1
CCCCCSc1nc2c(c(=O)[nH]c(=O)n2C)n1CCc1ccccc1 | / | 88.5 | 7.8 | / | /
Cc1ccccc1Cn1ccc(NC(=O)c2cnn3c(C(F)(F)F)cc(-c4ccco4)nc23)n1 | -0.7 | 102.1 | 21.9 | -10.0 | 32.7*
Cc1cc(C2C(C#N)=C(N)OC3=C2C(=O)CC(C)(C)C3)c(C)s1 (configuration not stated) | 0.9 | / | / | 8.0 | 40.6*
CCCOc1ccccc1Cn1c(=O)oc2ccc(C)cc21 | -0.9 | 101.3 | 73.4* | 2.0 | 21.9
Cc1cccc(N2CCN(C(=O)CCCOc3ccccc3)CC2)c1C | 16.0 | 160.2 | 31.8 | 0.0 | 33.5*
SMILES | PostGolgi yeast | Her2 expr inh | Ecoli tolC | E coli WT exp | PostGolgi ctrl
COC(=O)c1ccccc1NC(=O)c1ccc(COc2cc(C)cc(C)c2)o1 | 8.9 | / | / | -24.0 | 30.5*
Cc1ccc(S(=O)(=O)N2CCCC2C(=O)NC2=NCCS2)cc1 (configuration not stated) | -3.4 | 88.9 | -18.1 | 2.0 | 3.5
Cn1c(=O)n(CC(=O)OCc2ccccc2)c(=O)c2c1nc1n2CCCN1C1CCCCC1 | / | 89.9 | -6.6 | / | /
CN(CCO)C(=O)CCC(=O)Nc1ccc(S(N)(=O)=O)cc1 | 1.4 | 105.0 | -10.5 | 3.0 | -5.0
CCOC(=O)Nc1cc(C)c(Cl)cc1OC | -3.1 | 94.8 | 0.3 | 7.0 | 38.2*
[N-]=[N+]=CC(=O)CNC(=O)[C@@H](Cc1ccccc1)N1C(=O)c2ccccc2C1=O | -4.5 | 97.2 | -8.3 | -4.0 | -1.8
Cc1ccc(/C=N/n2c(-c3cccs3)n[nH]c2=S)cc1 | -9.5 | / | / | -8.0 | 33.3*
Cc1ccc2c(c1)c(C)c(C)n2CC(O)Cn1nc(C)c(Br)c1C (configuration not stated) | -0.1 | 99.8 | 81.7* | -8.0 | 17.5
CCOC(=O)c1c(C)oc2c1c(C(c1cccnc1)N1CCN(C)CC1)c(O)c1ccccc12 (configuration not stated) | / | -16.2* | 11.9 | / | /
CCC1CCCCN1S(=O)(=O)c1ccc2c(c1)CCN2C(=O)C1CCC1 (configuration not stated) | 1.1 | 85.1 | 83.9* | -6.0 | 67.9*
CCOC(=O)C1CCN(Cc2ccc(N(C)C)cc2)CC1 | 6.9 | / | -14.2 | 4.0 | -0.1
CC(C)OC(=O)c1c2nc3ccccc3nc2n2c1[nH]c(=O)c1ccccc12 | 33.9* | 79.5 | 23.0 | -9.0 | 71.1*
COc1ccc(C2=NN(CN3C(=O)C(=O)c4ccccc43)C(c3ccc(Br)cc3)C2)cc1 (configuration not stated) | 4.2 | / | / | 0.0 | 31.9*
Oc1ccccc1-c1cc(-c2ccccc2)no1 | 2.9 | / | / | -3.0 | 43.0*
O=C(O)CCn1c2c(c3ccccc31)CCCC2 | 2.2 | / | / | -4.0 | 47.9*
CC(C)c1nnc(NC(=O)CCS(=O)(=O)c2nc(-c3cccs3)cc(C(F)(F)F)n2)s1 | 1.3 | -19.0* | 23.4 | 7.0 | 9.8
CCOC(=O)C1=C(C)NC(SCC(=O)Nc2cc(C)on2)=C(C#N)C1c1cccs1 (configuration not stated) | 5.9 | 91.1 | 94.2* | -1.0 | -18.3
CCOC(=O)Cn1c(=O)oc2cc(S(=O)(=O)Nc3ccc(F)cc3)ccc21 | -2.7 | 69.2 | 13.2 | -2.0 | -5.0
O=C(N/N=C1\CCCc2ccccc21)C(O)c1ccccc1 (configuration not stated) | 1.1 | / | / | 3.0 | -3.6
COc1cccc(/C(O)=C2/C(=O)C(=O)N(CCCN(C)C)C2c2cccc(Cl)c2)c1 (configuration not stated) | / | 105.3 | -0.3 | / | /
Cc1ccc(Cl)cc1N1CCN(C(=O)CCS(=O)(=O)c2cccc3nonc23)CC1 | / | 85.6 | 60.6* | / | /
CCOC(=O)N1CCN(c2nnnn2-c2ccccc2)CC1 | 12.6 | -25.6* | 0.0 | 7.0 | 10.2
COc1ccc2cc3cc(C(=O)NCCc4ccc(OC)c(OC)c4)oc3nc2c1 | 6.6 | 54.2 | -6.8 | -4.0 | 27.3
O=C(C1CCC1)N1CCc2cc(S(=O)(=O)N3CCc4ccccc4C3)ccc21 | / | 171.2 | 34.4 | / | /
O=c1c2c(nc3cc(-c4cccc(Cl)c4)[nH]n13)CCC2 | 17.4 | / | / | 3.0 | -8.0
Cc1ccc2cc(CN(CCO)Cc3nnnn3Cc3ccc(F)cc3)c(=O)[nH]c2c1 | 36.9* | 96.8 | 2.2 | 0.0 | -5.1
